PubChem BioAssay AID602343 (The Scripps Research Institute Molecular Screening Center, 2012)

Molecular target: Monoacylglycerol lipase ABHD6 (Mus musculus) (UniProt Q8R2Y0)
Assay: brain ABHD6 inhibition after oral dosing, late-stage follow-up, in vivo study for DAGLb inhibitor project, gel-based competitive ABPP, fluorescence, mouse, set 2 (AID 602343)
Settings: stronger effect = higher value
Method in brief: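 detection = in-gel fluorescence band density | test system = mouse brain membrane ABHD6, in vivo dosing | quantity = membrane protein 1 mg/mL | schedule = Brains taken 4 h post-dose, probe labeling 30 min at 37 °C | benchmarks = vehicle high, gel background low | repeats = one replicate per group | read-out = % inhibition vs vehicle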

[1] = dose or concentration not given here
[2] = measured here: inhibition at 1 mg/kg p.o.
[3] = measured here: inhibition at 5 mg/kg p.o.

Chain of Monoacylglycerol lipase ABHD6 (Mus musculus) (Q8R2Y0 whole entry, looked up): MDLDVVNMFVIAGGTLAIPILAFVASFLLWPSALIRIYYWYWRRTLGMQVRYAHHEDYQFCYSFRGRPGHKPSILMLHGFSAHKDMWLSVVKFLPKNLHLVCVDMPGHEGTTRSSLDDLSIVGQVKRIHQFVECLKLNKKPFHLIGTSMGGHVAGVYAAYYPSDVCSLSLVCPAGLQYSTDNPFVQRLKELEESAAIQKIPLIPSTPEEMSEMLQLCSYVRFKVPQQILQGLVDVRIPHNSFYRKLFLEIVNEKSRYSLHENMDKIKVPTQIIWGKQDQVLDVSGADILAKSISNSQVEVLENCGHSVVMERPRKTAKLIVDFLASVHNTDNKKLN

Row | SMILES | inhibition [1] [%] | inhibition [2] [%] | inhibition [3] [%]
1 | O=C(N1CCCCC1Cc1ccccc1)n1cc(-c2ccc(-c3ccccc3)cc2)nn1 (centres undefined) | 100 | 0 | 99
2 | COc1ccc(-c2ccc(-c3cn(C(=O)N4CCCCC4c4ccccc4)nn3)cc2)cc1 (centres undefined) | 99 | 55 | 55
3 | COc1ccccc1-c1ccc(-c2cn(C(=O)N3CCCCC3Cc3ccccc3)nn2)cc1 (centres undefined) | 99 | 30 | 95
